Results as given in ChEMBL document CHEMBL3108738, “The chemical and biological potential of C ring modified triterpenoids” (Eur J Med Chem, 2014).
Activity calls are given as the source filed them. The rule behind the calls is not given here.

How the values were obtained:
A2780 [1] = assay: Induction of apoptosis in human A2780 cells assessed as necrotic cells at 30 uM after 24 hrs by annexin V/propidium iodide staining-based FACS analysis (reference value: 6.37%); type: functional
A2780 [2] = assay: Induction of apoptosis in human A2780 cells assessed as vital cells at 30 uM after 24 hrs by annexin V/propidium iodide staining-based FACS analysis (reference value: 82.15%); type: functional
A2780 [3] = assay: Induction of apoptosis in human A2780 cells assessed as secondary necrotic cells at 30 uM after 24 hrs by annexin V/propidium iodide staining-based FACS analysis (reference value: 9.71%); type: functional
A2780 [4] = assay: Induction of apoptosis in human A2780 cells assessed as necrotic cells at 30 uM after 24 hrs by annexin V/propidium iodide staining-based FACS analysis (reference value: 1.78%); type: functional
A2780 [5] = assay: Cell cycle arrest in human A2780 cells at 30 uM by propidium iodide staining-based FACS analysis; type: functional
A2780 [6] = assay: Cell cycle arrest in human A2780 cells assessed as accumulation at S phase at 30 uM by propidium iodide staining-based FACS analysis (reference value: 32.439 %); type: functional
A2780 [7] = assay: Cell cycle arrest in human A2780 cells assessed as accumulation at G2 phase at 30 uM by propidium iodide staining-based FACS analysis (reference value: 15.721 %); type: functional
A2780 [8] = assay: Cell cycle arrest in human A2780 cells assessed as accumulation at G1 phase at 30 uM by propidium iodide staining-based FACS analysis (reference value: 51.839 %); type: functional
NIH3T3 = assay: Cytotoxicity against mouse NIH/3T3 cells after 96 hrs by SRB assay; type: ADME, cell-based; details: NIH3T3, 96 h
MCF7 = assay: Cytotoxicity against human MCF7 cells after 96 hrs by SRB assay; type: functional, cell-based; details: MCF7, 96 h
A549 = assay: Cytotoxicity against human A549 cells after 96 hrs by SRB assay; type: functional, cell-based; details: A549, 96 h
HT-29 = assay: Cytotoxicity against human HT-29 cells after 96 hrs by SRB assay; type: functional, cell-based; details: HT-29, 96 h
A2780 [9] = assay: Cytotoxicity against human A2780 cells after 96 hrs by SRB assay; type: functional, cell-based; details: A2780, 96 h
8505C = assay: cells; type: functional, cell-based; details: Homo sapiens, 96 h
[10] = Cytotoxicity against human 518A2 cells after 96 hrs by SRB assay; type: functional, cell-based; details: 518A2, 96 h
A2780 [11] = assay: Induction of apoptosis in human A2780 cells at 30 uM after 24 hrs by annexin V/propidium iodide staining-based FACS analysis; type: functional
A2780 [12] = assay: Induction of apoptosis in human A2780 cells assessed as DNA ladder formation at 30 uM after 24 hrs by electrophoresis; type: functional, cell-based
Summary of the method: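 A2780 cells were exposed to 30 µM compound for 24 h. Floating (dead) cells were collected and washed with PBS, and DNA fragmentation was examined by gel laddering alongside an untreated control.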

A2780 [13] = assay: Cell cycle arrest in human A2780 cells assessed as reduction of G2/M phase at 30 uM by propidium iodide staining-based FACS analysis; type: functional
A2780 [14] = assay: Cell cycle arrest in human A2780 cells assessed as accumulation at G0/G1 phase at 30 uM by propidium iodide staining-based FACS analysis; type: functional

| SMILES | IC50 (8505C) [µM] | Activity (A2780 [1]) [%] | Activity (A2780 [2]) [%] | Activity (A2780 [3]) [%] | Activity (A2780 [4]) [%] | Activity (A2780 [5]) | Activity (A2780 [6]) [%] | Activity (A2780 [7]) [%] | Activity (A2780 [8]) [%] | IC50 (NIH3T3) [µM] | IC50 (MCF7) [µM] | IC50 (A549) [µM] | IC50 (HT-29) [µM] | IC50 (A2780 [9]) [µM] | IC50 [10] [µM] | Activity (A2780 [11]) | Activity (A2780 [12]) | Activity (A2780 [13]) | Activity (A2780 [14]) [%] |
| --- | --- | --- | --- | --- | --- | --- | --- | --- | --- | --- | --- | --- | --- | --- | --- | --- | --- | --- | --- |
| CC(=O)O[C@H]1CC[C@]2(C)[C@H]3C[C@H](O)[C@]45OC(=O)[C@@]6(CCC(C)(C)C[C@H]64)CC[C@@]5(C)[C@]3(C)CC[C@H]2C1(C)C | > 90 | 11.84 | 74.74 | 11.89 | 1.54 | inactive | 32.261 | 15.86 | 51.879 | 85.7 | > 90 | > 90 | > 90 | 63.2 | > 90 |  |  |  |  |
| CC(=O)O[C@H]1CC[C@]2(C)[C@H]3C(=O)C(O)=C4[C@@H]5CC(C)(C)CC[C@]5(C(=O)OCc5ccccc5)CC[C@@]4(C)[C@]3(C)CC[C@H]2C1(C)C | 16.4 | 12.83 | 72.96 | 12.64 | 1.55 |  | 22.262 | 15.469 | 62.269 | > 60 | > 60 | > 60 | > 60 | 8.2 | > 60 |  |  |  | <20 |
| CC(=O)O[C@H]1CC[C@]2(C)[C@H]3CC(=O)[C@@H]4[C@@H]5CC(C)(C)CC[C@]5(C(=O)OCc5ccccc5)CC[C@@]4(C)[C@]3(C)CC[C@H]2C1(C)C | 41.9 |  |  |  |  |  | 40.927 | 1.057 | 58.015 | > 90 | > 90 | 69.1 | > 90 | 19.8 | 73.2 |  |  | Active |  |
| CC1(C)CC[C@]2(C(=O)OCc3ccccc3)CC[C@]3(C)[C@H](C(=O)C[C@@H]4[C@@]5(C)CC[C@H](O)C(C)(C)[C@@H]5CC[C@]43C)[C@@H]2C1 |  | 13.82 | 74.47 | 11.08 | 0.62 |  |  |  |  |  |  |  |  |  |  |  |  |  |  |
| COC(=O)[C@]12CCC(C)(C)C[C@H]1C1=CC(=O)[C@@H]3[C@@]4(C)CC[C@H](O)C(C)(C)[C@@H]4CC[C@@]3(C)[C@]1(C)CC2 | 13 | 34.13 | 33.08 | 29.68 | 3.11 |  |  |  |  | 24.8 | 21.3 | 15.1 | 18.5 | 6.6 | 15.6 | >50% | Active |  |  |

Further lines, with some results ahead:

| IC50 (8505C) [µM] | SMILES | Activity (A2780 [1]) [%] | Activity (A2780 [2]) [%] | Activity (A2780 [3]) [%] | Activity (A2780 [4]) [%] | Activity (A2780 [5]) | Activity (A2780 [6]) [%] | Activity (A2780 [7]) [%] | Activity (A2780 [8]) [%] | IC50 (NIH3T3) [µM] | IC50 (MCF7) [µM] | IC50 (A549) [µM] | IC50 (HT-29) [µM] | IC50 (A2780 [9]) [µM] | IC50 [10] [µM] | Activity (A2780 [11]) | Activity (A2780 [12]) | Activity (A2780 [13]) | Activity (A2780 [14]) [%] |
| --- | --- | --- | --- | --- | --- | --- | --- | --- | --- | --- | --- | --- | --- | --- | --- | --- | --- | --- | --- |
| 23.3 | COC(=O)[C@]12CCC(C)(C)C[C@H]1C1=C(O)C(=O)[C@@H]3[C@@]4(C)CC[C@H](O)C(C)(C)[C@@H]4CC[C@@]3(C)[C@]1(C)CC2 | 48.08 | 25.72 | 19.74 | 6.65 |  | 21.594 | 18.968 | 59.438 | 25.8 | 25.8 | 25.6 | 15.3 | 17.5 | 21.2 | >50% |  |  |  |
| 8.4 | COC(=O)[C@]12CCC(C)(C)C[C@H]1C1=C(O)C(=O)[C@@H]3[C@@]4(C)CC[C@H](OC(C)=O)C(C)(C)[C@@H]4CC[C@@]3(C)[C@]1(C)CC2 | 24.67 | 57.12 | 16.21 | 2 |  | 42.682 | 7.345 | 49.973 | 12.5 | 9.4 | 8.2 | 13.5 | 4 | 7.7 | Active | Active | Active |  |
| 7 | CC(=O)O[C@H]1CC[C@]2(C)[C@H]3C[C@H](OC(C)=O)[C@]45OC(=O)[C@@]6(CCC(C)(C)C[C@H]64)CC[C@@]5(C)[C@]3(C)CC[C@H]2C1(C)C | 32.66 | 44.89 | 18.67 | 3.78 | inactive | 27.288 | 16.597 | 56.115 | 7.2 | 18.5 | 6.6 | 14.1 | 5.6 | 6.8 | Active | Active |  |  |
| 16.2 | COC(=O)[C@]12CCC(C)(C)C[C@H]1C1=CC(=O)[C@@H]3[C@@]4(C)CC[C@H](OC(C)=O)C(C)(C)[C@@H]4CC[C@@]3(C)[C@]1(C)CC2 | 13.28 | 72.75 | 12.57 | 1.4 |  | 25.334 | 17.835 | 56.831 | 33.6 |  | 66.1 | 29.4 | 40 | 24.1 |  |  |  |  |
| 20.5 | COC(=O)[C@]12CCC(C)(C)C[C@H]1C1=CC[C@@H]3[C@@]4(C)CC[C@H](OC(C)=O)C(C)(C)[C@@H]4CC[C@@]3(C)[C@]1(C)CC2 | 15.68 | 72.47 | 9.43 | 2.41 | inactive | 28.805 | 15.901 | 55.294 | 34.3 | 16.7 | 26.1 | 26.7 | 8.6 | 34.1 |  |  |  |  |
| 31.1 | COC(=O)[C@]12CCC(C)(C)C[C@H]1[C@H]1C(=O)C[C@@H]3[C@@]4(C)CC[C@H](OC(C)=O)C(C)(C)[C@@H]4CC[C@@]3(C)[C@]1(C)CC2 | 11 | 75.08 | 12.96 | 0.96 |  | 24.431 | 14.004 | 61.565 | 28.2 | > 30 | > 30 | 46.8 | > 30 | 40.8 |  |  |  | <20 |
